TRPC4 potent: allosteric potentiators of mouse TRPC4 channel. Q9QUQ5. AID 2227. 0.42% of 310,000 active. HEK293 TRPC4beta/mu-opioid, DAMGO EC20, Fluo-4 Ca2+ flux; active compounds read high. B-score at 10 µM;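 active means B-score of calcium response area above 5 SD of library B-scores, with initial fluorescence ratio within 5 SD of library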
TRPC6 inh: mouse TRPC6 channel inhibition. HEK293-TRPC6, membrane potential dye, ACh-evoked depolarization; active compounds read low. B-score at 10 µM. Q61143. 1.1% of 310,000 active;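 active means B-score under library mean minus 3 SD, initial fluorescence not abnormally high, positive integrated signal ratio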;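 further: B-score derived from integrated fluorescence ratio over the kinetic read; more negative B-score means stronger inhibition of depolarization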
Target sequence (Q61143 whole entry, looked up): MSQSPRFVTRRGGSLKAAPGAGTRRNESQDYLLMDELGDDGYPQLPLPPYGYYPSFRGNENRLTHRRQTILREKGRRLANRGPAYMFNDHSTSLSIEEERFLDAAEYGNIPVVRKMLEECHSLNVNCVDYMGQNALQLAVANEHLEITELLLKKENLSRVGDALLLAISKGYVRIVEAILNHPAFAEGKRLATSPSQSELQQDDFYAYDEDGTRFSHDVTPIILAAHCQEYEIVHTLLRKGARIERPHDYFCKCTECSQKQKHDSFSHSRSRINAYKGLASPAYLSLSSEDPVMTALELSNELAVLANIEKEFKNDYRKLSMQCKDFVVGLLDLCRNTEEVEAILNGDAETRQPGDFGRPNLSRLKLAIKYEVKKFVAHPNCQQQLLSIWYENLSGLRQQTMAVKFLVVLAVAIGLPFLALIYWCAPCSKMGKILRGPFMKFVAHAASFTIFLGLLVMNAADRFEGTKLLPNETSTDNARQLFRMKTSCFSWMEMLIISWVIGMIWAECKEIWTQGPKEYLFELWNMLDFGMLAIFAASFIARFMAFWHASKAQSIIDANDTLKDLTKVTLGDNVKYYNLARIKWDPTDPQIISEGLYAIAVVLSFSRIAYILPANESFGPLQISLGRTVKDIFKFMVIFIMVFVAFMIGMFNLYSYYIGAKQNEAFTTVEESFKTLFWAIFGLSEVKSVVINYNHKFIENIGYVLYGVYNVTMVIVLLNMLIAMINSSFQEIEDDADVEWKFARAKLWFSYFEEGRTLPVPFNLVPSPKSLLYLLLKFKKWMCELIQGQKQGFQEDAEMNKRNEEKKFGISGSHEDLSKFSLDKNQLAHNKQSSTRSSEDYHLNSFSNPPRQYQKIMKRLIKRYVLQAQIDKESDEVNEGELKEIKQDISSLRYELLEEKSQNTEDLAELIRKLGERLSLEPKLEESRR
TRPC6 activator: activates the mouse TRPC6 cation channel. Q61143. 0.13% of 310,000 active. HEK293-TRPC6 membrane potential dye fluorescence; active compounds read high. B-score at 10 µM. AID 2550;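 active means B-score of the integrated fluorescence ratio above library mean plus 3 SD, and starting fluorescence ratio within library mean plus 5 SD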;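 further: higher score means more depolarization so channel activation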
TRPC4 block: inhibitors of mouse TRPC4 channel. 0.39% of 300,000 active. B-score at 10 µM. Q9QUQ5. HEK293 TRPC4beta/mu-opioid, DAMGO-evoked Fluo4 calcium flux; active compounds read low;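 active means B-score over 3 SD under the library average, no early fluorescence shift, positive overall ratio signal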
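Assay system: HEK293 cells with stable TRPC4beta plus mu-opioid receptor expression. Dosing: single dose. Measured by: Fluo4 Ca2+ flux fluorescence. Also added: DAMGO in two steps, submaximal then maximal. Read-out: B score from integrated Fluo4 fluorescence ratio.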
TRPC4 agonist: activators of mouse TRPC4 channel | HEK293 TRPC4beta/mu-opioid, Fluo4 calcium fluorescence; active compounds read high | B-score at 10 µM | 0.49% of 310,000 active | AID 2237;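 active means B-score above 5 SD of library B-scores, and initial fluorescence ratio not above library mean plus 5 SD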;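 further: positive B-score marks a calcium rise read as TRPC4 activation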
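Test system: HEK293 cells stably co-expressing mouse TRPC4beta and mu-opioid receptor | Schedule: Fluo4 dye loading 45 min at room temperature, 110 s recording | Measured by: Kinetic Fluo4 calcium fluorescence, 5 s baseline at 1 Hz | Evaluation: B score of integrated ratio | Controls: Buffer (low) and maximal DAMGO (high)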
Of the large screens only hits and unclear results are named; the others gave an inactive call. This is a sample that favours compounds with a hit; in the whole collection about 2.3% have one here.

CCOC(=O)C1(c2ccccc2)CCN(CC(=O)Nc2ccc(C)cc2)CC1	TRPC4 block -8
Cn1c(N2CCNCC2)nc2ccccc21	TRPC4 agonist 105
CCN1CCN(Cc2cc(Br)cc(Br)c2O)CC1	TRPC4 agonist 200
NC(N)=N/N=C/c1ccc(N(c2ccccc2)c2ccccc2)cc1	TRPC4 agonist 86
FC(F)(F)c1ccc(CN2CCNCC2)cc1	TRPC4 potent 17
Nc1ccccc1-[n+]1c(-c2ccccc2)cc(-c2ccccc2)cc1-c1ccccc1	TRPC4 potent 25
Cc1ccc(-n2cc(CNC(C)Cc3cnccn3)c(-c3cccc(C)c3)n2)cc1 (stereo not given)	TRPC4 agonist 143
CN1CC(C(=O)c2ccc([N+](=O)[O-])cc2)C(c2ccc(Cl)cc2)C1 (stereo not given)	TRPC4 potent 13
CCOc1cc(CNCCc2c[nH]c3ccccc23)cc(Cl)c1OC	TRPC4 agonist 159
CCCc1c(C)nc(-c2ccc(C)cc2)nc1OC(=O)N(C)C	none
CN1CCN(c2ccc(NC(=O)Oc3ccccc3)cc2)CC1	none
N=c1c[n+](CC23CC4CC(CC(C4)C2)C3)[n-]o1	TRPC4 agonist 211
O=P(Nc1ccccc1)(Nc1ccccc1)Oc1cccc(Cl)c1	none
Cc1ccsc1C(=O)C1CCCN(CCO)C1 (stereo not given)	none
Clc1ccc(CN2CCNCC2)cc1	TRPC4 agonist 54
O=c1cc(CN2CCNCC2)nc2sccn12	none
CCC1=Nc2cc(C(=O)N3CCC4(CC3)OCCO4)ccc2Sc2ccc(C)cc21	TRPC4 block -6
COc1cccc(O)c1CN1CCCC(C(=O)c2sccc2C)C1 (stereo not given)	TRPC4 block -9
COc1ccc(C(CNC(=O)Cc2ccc(Cl)c(Cl)c2)N2CCCCC2)cc1 (stereo not given)	none
CC(=O)N1CCC(N2CCCC(C(=O)c3cccc(Cl)c3)C2)CC1 (stereo not given)	TRPC6 inh -5.7
O=C1c2cccc3cccc(c23)C(=O)N1/N=C/c1c(O)n(-c2ccccc2)c(=O)[nH]c1=O	none
C[C@]12CCC3[C@@H](CCC4=CC(=O)CC[C@@]43C=O)C1CCC2=O (stereo not given in full)	none
C[C@]12N[C@H](Cc3ccccc31)c1ccccc12	none
Cc1sc2c(c1C)C(c1ccc(C(C)(C)C)cc1)=NCC(=O)N2CC(=O)Nc1nccs1	none
CC(=O)O[C@]1(c2ccccc2)CCN(C)[C@H]2CCCC[C@@H]21	none
Oc1ccc2c3c1O[C@H]1c4oc5ccccc5c4C[C@@]4(O)[C@@H](C2)N(CC2CC2)CC[C@]314	TRPC4 block -6
COc1cc(C(=O)OC2C[C@H]3CC[C@@H](C2)N3C)ccc1O (stereo not given in full)	none
O=[N+]([O-])c1ccc(N2CCNCC2)c(Cl)c1	TRPC4 potent 20, TRPC4 agonist 48
O=c1[nH]c(=O)n(CCc2ccccc2)c(O)c1C=NC1CC1	TRPC4 potent 14
O=c1c2ccccc2[se]n1-c1ccccc1	none
Cc1c(P(=S)(c2ccccc2)c2ccccc2)[n+]2ccccc2n1C	none
Cc1cc(OC(C)C(=O)NCC2CCC(C(=O)O)CC2)c2c3c(c(=O)oc2c1)CCC3 (stereo not given)	none
CCC1(C(=O)c2ccc(C)cc2)C2c3ccccc3OC(=O)C21C(=O)O (stereo not given)	none
CS(=O)(=O)c1ccc(C(=O)N2CCC(C(=O)O)(c3ccccc3)CC2)cc1	none
Cc1ccsc1C(=O)C1CCCN(Cc2cn(C)nc2C)C1 (stereo not given)	none
COc1ccc(CN2CCN(Cc3ccccc3F)CC2)cc1	none
Clc1ccccc1CN1CCNCC1	none
CCc1nc(N2CCNCC2)c(C#N)c2c1CSC(C)(C)C2	none
CCN1CCN(c2cc(N3CCCC3)c([N+](=O)[O-])cc2F)CC1	TRPC4 potent 17
CCN(CC)c1nc2c(C)cccn2c(=O)c1C=C1C(=O)NC(=O)NC1=O	TRPC4 potent 14
Cn1cnc(CCN)c1	TRPC4 agonist 143
CC(C)CN(CC(C)C)c1ccc(C=C2C(=O)NC(=S)NC2=O)cc1[N+](=O)[O-]	TRPC4 block -7
NS(=O)(=O)OC(CCc1ccccc1)C(Cl)(Cl)Cl (stereo not given)	TRPC4 potent 12
O=C(CCN1CCCCC1)Nc1ccc(Cl)cc1C(=O)c1ccccc1	none
c1ccc2[nH]c(CCNC3CCCCC3)nc2c1	TRPC4 agonist 65
CCOC(=O)C1(CCOc2ccccc2)CCN(Cc2ccccc2OC)CC1	none
COC(=O)C1=C(c2ccccc2)C[C@@H]2CC[C@H]1N2C(=O)NCCCOC(C)C	none
CN1CCN(CCOC2c3ccccc3CSc3ccc(Cl)cc32)CC1 (stereo not given)	none
CC(C)(C)c1ccc(C(=O)C2CCCN(C3CCC3)C2)cc1 (stereo not given)	TRPC4 agonist 57
CN1C2CCC1CC(OC(=O)c1cc(Cl)cc(Cl)c1)C2 (stereo not given)	TRPC4 potent 13
COc1ccc(C(CNC(=O)Cc2ccc(Cl)c(Cl)c2)N(C)C)cc1 (stereo not given)	TRPC4 agonist 173
CCCCN1C(=O)NC(=O)C2(Cc3c(nc4c(C)cccn4c3=O)N3CCc4ccccc4C32)C1=O (stereo not given)	TRPC4 potent 19
COc1ccccc1N1CCNCC1	none
CCCCC1C(=O)NC(=S)NC1=O	none
NC(=O)c1cn(C2OC(CO)C(O)C2O)c2ncnc(N)c12 (stereo not given)	none
CCc1ccc(CN2CCN(Cc3cc(Br)ccc3O)CC2)cc1	none
CN1C[C@H](CO)C[C@@H]2c3cccc4[nH]cc(c34)C[C@H]21	none
CCOC(=O)C1(CCc2ccccc2)CCN(Cc2cccc3cnccc23)CC1	none
